Measured values published in ChEMBL document CHEMBL4513216, “Probing the Open Global Health Chemical Diversity Library for Multistage-Active Starting Points for Next-Generation Antimalarials” (ACS Infect Dis, 2020).

assay: Toxicity liver stage against HepG2, at 10uM; type: cell-based; set-up: test concentration 10 uM, cell line HepG2-A16-CD81EGFP; details: human, HepG2-A16-CD81EGFP cells; read-out: INHIBITION
In short: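 Uninfected HepG2-A16-CD81EGFP cells, 3 × 10^3 per well, 1536-well, plated on prespotted compound at 10 μM final, parasite-free screening media added to match infected plates; puromycin 10 μM positive, DMSO 0.5% negative; run in parallel with 48 h PbLuc assay at 37 °C, 5% CO2; viability by CellTiter-Glo luminescence, normalized to controls.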

With `CC(C)c1nn(CC(=O)N2CCCC2)c(=O)c2c1cnn2C(C)(C)C` as the compound, how does the cytotoxicity at 10 µM read?
The cytotoxicity at 10 µM was 1.12%.

Which cytotoxicity at 10 µM does the source give for `Cn1cccc1C(O)CNC(=O)c1ccc2nsnc2c1` (stereo not given) here?
The cytotoxicity at 10 µM was 4.4%.

With `O=S(=O)(NCC1CCN(c2cnccn2)CC1)c1ccc(F)c(Cl)c1` as the compound, how does the cytotoxicity at 10 µM read?
Its cytotoxicity at 10 µM is 11.6%.

For `CCN(CC)[C@@H]1CN(S(=O)(=O)c2cn(C)cn2)[C@@H]2CCCO[C@H]12`, which cytotoxicity at 10 µM is on record?
Its cytotoxicity at 10 µM is -147%.

Which cytotoxicity at 10 µM does the source give for `Cc1ccc(N2CC3(CCN(S(=O)(=O)C4CC4)C3)C2)nn1` here?
The cytotoxicity at 10 µM was 10.6%.

Which cytotoxicity at 10 µM does the source give for `O=C(NC1CC1)N1CCc2ccc(=O)n(CC3CC3)c2CC1` here?
The cytotoxicity at 10 µM was -4.63%.

Which cytotoxicity at 10 µM does the source give for `CN1CCCc2sc(C(=O)NC3CC3)nc21` here?
The cytotoxicity at 10 µM was -149%.

With `O=S(=O)(C1CC1)N1CCCC2(COCCN(c3nncs3)C2)C1` (stereo not given) as the compound, how does the cytotoxicity at 10 µM read?
Its cytotoxicity at 10 µM is 5.22%.

With `CC(C)N1CCc2onc(Cn3cccn3)c2C1` as the compound, how does the cytotoxicity at 10 µM read?
The cytotoxicity at 10 µM was 5.44%.

Which cytotoxicity at 10 µM does the source give for `Cc1noc(C2CCC3(CCN(C(=O)c4sccc4C)CC3)O2)n1` (stereo not given) here?
The cytotoxicity at 10 µM was 8.94%.

Which cytotoxicity at 10 µM does the source give for `CCOC[C@H]1CC[C@H]2[C@H](CCN2C(=O)c2cnccn2)O1` here?
The cytotoxicity at 10 µM was 2.22%.

With `O=C1NC(c2ccccc2)=N[C@@]12CC[C@@H]1CN(Cc3nccs3)C[C@@H]12` as the compound, how does the cytotoxicity at 10 µM read?
The cytotoxicity at 10 µM was 6.37%.

For `Cn1cccc1C(=O)N1CC[C@H]2[C@H](CO[C@H]2CNS(C)(=O)=O)C1`, which cytotoxicity at 10 µM is on record?
Its cytotoxicity at 10 µM is -2.94%.

Which cytotoxicity at 10 µM does the source give for `Cc1occc1C(=O)N1CCCC2(CCN(c3ccccc3)C2=O)C1` (stereo not given) here?
Its cytotoxicity at 10 µM is -5.5%.

For `Cc1nc(C)c2c(n1)CCN(Cc1ccco1)CC2`, which cytotoxicity at 10 µM is on record?
Its cytotoxicity at 10 µM is -0.141%.

For `CCS(=O)(=O)N1CCc2onc(CNc3ncccn3)c2C1`, which cytotoxicity at 10 µM is on record?
The cytotoxicity at 10 µM was -0.748%.

With `N#Cc1cc(C#N)c(SCC(=O)NCc2ccc(F)cc2)nc1N` as the compound, how does the cytotoxicity at 10 µM read?
Its cytotoxicity at 10 µM is 0.0723%.

Which cytotoxicity at 10 µM does the source give for `CC(C)Cc1noc(C2CCCN(C(=O)CCc3cnn(C)c3)C2)n1` (stereo not given) here?
Its cytotoxicity at 10 µM is 0.297%.

Which cytotoxicity at 10 µM does the source give for `COCCNc1nnc(-c2cnc(C)cn2)s1` here?
The cytotoxicity at 10 µM was 4.22%.

For `COc1ccccc1C1Cn2ccnc2CN1Cc1c[nH]nc1C` (stereo not given), which cytotoxicity at 10 µM is on record?
Its cytotoxicity at 10 µM is -3.85%.

With `CN(C)c1cccc(C2CCCN2S(=O)(=O)c2cn(C)cn2)n1` (stereo not given) as the compound, how does the cytotoxicity at 10 µM read?
The cytotoxicity at 10 µM was -28.7%.

Which cytotoxicity at 10 µM does the source give for `CC(=O)N1CCn2c(nnc2C2CCCCN2C(C)=O)C1` (stereo not given) here?
Its cytotoxicity at 10 µM is -28.1%.

Which cytotoxicity at 10 µM does the source give for `Cc1ccc2nc(C(=O)N3CCCC[C@]4(C)NC(=O)CCC[C@H]34)cn2c1` here?
The cytotoxicity at 10 µM was -9.99%.

For `CC(=O)Nc1cc(C(C)(C)C)sc1C#N`, which cytotoxicity at 10 µM is on record?
The cytotoxicity at 10 µM was 10.3%.

With `Cc1ccnc(NC(=O)c2cc(C)oc2C)c1` as the compound, how does the cytotoxicity at 10 µM read?
Its cytotoxicity at 10 µM is -4.57%.

Which cytotoxicity at 10 µM does the source give for `CC(C(=O)N1CCOCC1)S(=O)(=O)Cc1noc(C(C)(C)C)n1` (stereo not given) here?
Its cytotoxicity at 10 µM is -14.2%.

With `c1ccc(-c2nnc3n2CCN(c2nc(C4CC4)ns2)C3)cc1` as the compound, how does the cytotoxicity at 10 µM read?
Its cytotoxicity at 10 µM is 0.38%.

For `OC(CNCCc1nnc2ccccn12)c1ccc(F)c(F)c1` (stereo not given), which cytotoxicity at 10 µM is on record?
Its cytotoxicity at 10 µM is 2.52%.

With `NC(=O)c1cnn2c1NCC(CNCC1(c3ccccc3)CCC1)C2` (stereo not given) as the compound, how does the cytotoxicity at 10 µM read?
The cytotoxicity at 10 µM was -7.73%.

With `Cc1ccc(C)c(C(=O)NC2CCC(N3C(=O)CCC3=O)CC2)c1` (stereo not given) as the compound, how does the cytotoxicity at 10 µM read?
The cytotoxicity at 10 µM was 3.38%.

With `Cc1nn(C(C)(C)C)c(=O)n1CC(=O)NCC(F)(F)F` as the compound, how does the cytotoxicity at 10 µM read?
The cytotoxicity at 10 µM was -1.32%.

For `COc1ncccc1CNC(=O)c1csc(Br)c1`, which cytotoxicity at 10 µM is on record?
The cytotoxicity at 10 µM was -8.03%.

For `CNS(=O)(=O)Cc1cccc(CNc2ccc(C#N)cn2)c1`, which cytotoxicity at 10 µM is on record?
Its cytotoxicity at 10 µM is -11.2%.

For `CC(C)C(=O)NCc1ccccc1NS(=O)(=O)c1ccccc1`, which cytotoxicity at 10 µM is on record?
Its cytotoxicity at 10 µM is 9.05%.

With `COCc1ccccc1C(=O)N1CCC(CNC(=O)OC(C)(C)C)C1` (stereo not given) as the compound, how does the cytotoxicity at 10 µM read?
Its cytotoxicity at 10 µM is 10.1%.

For `O=C(CN1CCOC(c2ccccc2C(F)(F)F)C1)NC1CC1` (stereo not given), which cytotoxicity at 10 µM is on record?
The cytotoxicity at 10 µM was 3.02%.

For `CCC(C)(NCC(=O)NC(=O)NC)c1nc(C)cs1` (stereo not given), which cytotoxicity at 10 µM is on record?
The cytotoxicity at 10 µM was -4.36%.

For `O=C(NCCNS(=O)(=O)c1ccc2c(c1)CCC2)c1ccccc1`, which cytotoxicity at 10 µM is on record?
Its cytotoxicity at 10 µM is 9.36%.

For `Cn1ccnc1CNc1c(F)cccc1-n1cccn1`, which cytotoxicity at 10 µM is on record?
The cytotoxicity at 10 µM was -5.2%.

For `CCc1nnc2n1CCN(Cc1csc(-c3ncccn3)n1)C2`, which cytotoxicity at 10 µM is on record?
Its cytotoxicity at 10 µM is -2.33%.

For `Cc1ccc(C)c(CC(=O)Nc2cnccc2SCCCO)c1`, which cytotoxicity at 10 µM is on record?
Its cytotoxicity at 10 µM is 21.2%.

Which cytotoxicity at 10 µM does the source give for `CCOc1cccc(NC(=O)c2cscn2)n1` here?
Its cytotoxicity at 10 µM is -3.59%.

For `COC(=O)c1cnc(C(=O)N(c2ccc(OC)c(F)c2)C(C)C)cn1`, which cytotoxicity at 10 µM is on record?
The cytotoxicity at 10 µM was -1.23%.

With `CCCS(=O)(=O)CCN1CCOC(c2ccsc2)C1` (stereo not given) as the compound, how does the cytotoxicity at 10 µM read?
Its cytotoxicity at 10 µM is -2.69%.

Which cytotoxicity at 10 µM does the source give for `CCN(C(=O)c1ccccc1I)C1CC(=O)NC1=O` (stereo not given) here?
Its cytotoxicity at 10 µM is -3.86%.

For `CCSc1ccc(NC(=O)NC(C)c2ccncc2)cn1` (stereo not given), which cytotoxicity at 10 µM is on record?
Its cytotoxicity at 10 µM is -5.14%.

Which cytotoxicity at 10 µM does the source give for `NC(=O)CCSCc1cc(Br)cc2cccnc12` here?
Its cytotoxicity at 10 µM is -7.68%.

With `COC(=O)c1cccc(CNC(=O)c2cc(C(C)C)n(C)n2)c1` as the compound, how does the cytotoxicity at 10 µM read?
The cytotoxicity at 10 µM was -3.26%.

For `CSc1sc(NC(=O)C2CCCN(C(N)=O)C2)nc1C` (stereo not given), which cytotoxicity at 10 µM is on record?
The cytotoxicity at 10 µM was 6.08%.

Which cytotoxicity at 10 µM does the source give for `CN(Cc1nc(N)nc(N(C)C)n1)Cc1cccc2ccccc12` here?
The cytotoxicity at 10 µM was 0.554%.

For `CC(=O)NC(C(=O)N(C)Cc1nnc2n1CCC2)C(C)C` (stereo not given), which cytotoxicity at 10 µM is on record?
The cytotoxicity at 10 µM was -7.85%.

With `Cn1cc(C2CCCN2c2ncnc3[nH]ccc23)cn1` (stereo not given) as the compound, how does the cytotoxicity at 10 µM read?
The cytotoxicity at 10 µM was -9.59%.

For `Cc1noc(C)c1CN(C)C(=O)NC(C)c1cccs1` (stereo not given), which cytotoxicity at 10 µM is on record?
The cytotoxicity at 10 µM was 1.41%.

Which cytotoxicity at 10 µM does the source give for `CC1CCC(NS(=O)(=O)CC(=O)Nc2ccccc2N2CCCC2)CC1` (stereo not given) here?
The cytotoxicity at 10 µM was 3.75%.

For `CC(C)N(C(=O)CCc1ccco1)C1CCOCC1`, which cytotoxicity at 10 µM is on record?
Its cytotoxicity at 10 µM is -5.63%.
